Measurements published in PubChem BioAssay AID588627 (Johns Hopkins Ion Channel Center, 2011).
The campaign covered roughly 310,000 compounds. About 1,400 (0.45%) were called active.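 Rule for the calls: active = calcium response B-score plate-corrected fluorescence ratio at least 3 library SD, with starting fluorescence B-score inside 5 SD; inactive = the rest.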 Many of the other results were omitted from the sample, so actives are more common in it than they were.

What follows are compounds tested against Mas-related G-protein coupled receptor member X1 (Homo sapiens) (UniProt Q96LB2) (assay: agonists of human MrgX1 receptor, primary screen, HEK293 cells, Fluo-4 calcium flux (AID 588627;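 for B-score: B-score of the peak-minus-trough calcium fluorescence change over baseline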)). Conditions: Fluo-4 calcium fluorescence, agonist mode, at 10 µM; active compounds read high.
Summary of the method: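 Test system: Stable human MrgX1 HEK293 cell line | Schedule: Overnight plating before 1 h dye loading | Read-out basis: Baseline-normalised fluorescence change ratio, B-scored | Detection: Kinetic calcium dye fluorescence, Fluo-4 NW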

Chain of Mas-related G-protein coupled receptor member X1 (Homo sapiens) (Q96LB2 whole entry, looked up): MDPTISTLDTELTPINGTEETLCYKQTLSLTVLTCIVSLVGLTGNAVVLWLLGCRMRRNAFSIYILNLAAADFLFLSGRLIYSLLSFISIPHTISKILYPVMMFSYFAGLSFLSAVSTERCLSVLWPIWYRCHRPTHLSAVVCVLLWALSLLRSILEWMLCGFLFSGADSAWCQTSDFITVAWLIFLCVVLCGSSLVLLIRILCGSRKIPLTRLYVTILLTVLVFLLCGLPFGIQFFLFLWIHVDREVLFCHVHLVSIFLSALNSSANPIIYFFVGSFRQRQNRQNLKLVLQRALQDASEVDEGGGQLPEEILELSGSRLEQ

| Structure (SMILES) | B-score |
| --- | --- |
| O=C(/C=C/c1ccc(Cl)c([N+](=O)[O-])c1)c1ccc(O)cc1 | inactive |
| CN(CC(O)COc1ccc(S(=O)(=O)N2CCOCC2)cc1Cl)C1CCCCC1 (stereo not drawn) | inactive |
| CC1CCCCN1S(=O)(=O)c1ccc(C(=O)Nc2nnc(-c3cccs3)o2)cc1 (stereo not drawn) | 48.6 (active) |
| COc1ccc2[nH]cc(CCN3C(=O)c4ccc(C(=O)O)cc4C3=O)c2c1 | inactive |
| CN(C)/C(=N\OC(=O)c1ccccc1)c1nonc1N | inactive |
| C[n+]1ccc(/C=C/c2c[nH]c3ccccc23)cc1 | inactive |
| CC(=O)N/C(=C/c1ccc(Cl)cc1)C(=O)NCCc1c[nH]c2ccccc12 | inactive |
| CS(=O)(=O)N(CC(=O)N1CCCC1)Cc1ccccc1 | inactive |
| O=C(N/C(=C/c1ccc(Cl)cc1)C(=O)N1CCCCC1)c1ccco1 | inactive |
| COC(=O)c1ccc(NC(=O)CN(c2ccc(C)cc2)S(=O)(=O)c2c(C)n[nH]c2C)cc1 | inactive |
| CCN(CC)c1ccc2oc(=O)c(C)nc2c1 | 27 (active) |
| COc1cc(NC(=O)C2=C(C)OCCS2)c(Cl)cc1C(=O)NCCN1CCN(C)CC1 | inactive |
| CN(CCOc1ccc(Br)cc1)CC(=O)Nc1cccc(S(=O)(=O)NC2=NCCC2)c1 | inactive |
| CN(Cc1ccccc1)C(=O)CCc1ccccc1 | inactive |
| COc1ccc(-n2nc(C(=O)NCC(=O)N3CCC(C(N)=O)CC3)c3ccccc3c2=O)cc1OC | inactive |
| COCCCNC(=O)CN1C(=O)CSc2ccc(S(=O)(=O)N3CCOCC3)cc21 | inactive |
| CS(=O)(=O)c1sc(C(=O)NC(=S)Nc2ccc(OC(F)(F)F)cc2)c2c1C=CCC2 | inactive |
| CCN(Cc1nc2ccccc2c(=O)[nH]1)Cc1cc(=O)oc2cc(C)c(C)cc12 | 34.9 (active) |
| C#CCOCCOCCOCCNc1nc(N2CCN(C(=O)CCCCCCCCCCNC(=O)[C@H](CCCCN)n3cc(C)nn3)CC2)nc(N2CCN(C(=O)CCCCCCCCCCNC(=O)[C@H](CO)n3cc(CCCSC)nn3)CC2)n1 | 29.2 (active) |
| COc1ccc(Nc2nc(-c3cccnc3)nc3ccccc23)cn1 | 38.4 (active) |
| CS(=O)(=O)N(CC(=O)N1CCCCCC1)c1cccc(Cl)c1Cl | inactive |
| N#C/C(=C/c1ccc(N2CCCCC2)o1)C(=O)NCCc1c[nH]c2ccccc12 | 37.2 (active) |
| Cc1ccc(NC(=O)COC(=O)C2C3CC4OC(=O)C2C4C3)cc1Cl (stereo not drawn) | inactive |
| CCN1/C(=C\c2ccc3ccccc3[n+]2CC)Sc2cc(C)ccc21 | inactive |
| O=C(Nc1ccccc1N1CCOCC1)c1ccc(OCc2cscn2)cc1 | inactive |
| Nc1ccccc1SCc1cc([N+](=O)[O-])cc2c1OCOC2 | inactive |
| Cc1nc2sc(C(=O)c3ccccc3)c(N)c2c2c1CCCC2 | inactive |
| CCCCN1C(N)=NC[C@@H]1Cc1ccccc1 | inactive |
